Measurements from PubChem BioAssay AID1296 (Columbia University Molecular Screening Center, 2008).
About 1,000 (0.77%) of roughly 130,000 compounds were called active. Inconclusive results (about 1%) are left out.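 Rule for the calls: active = activation at 2 µM above a set limit, confirmed on inspection of the cell images; inconclusive = above the set limit but not confirmed on image inspection; inactive = the rest.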 This excerpt belongs to a sample that is enriched for actives.

test: insulin gene promoter stimulation in islet cells – imaging, TRM-6 cells (human fetal islet line), eGFP reporter, cell count, primary screen (AID 1296;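 for activation: share of cells whose green reporter signal exceeds an intensity cutoff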); settings: at 2 µM; activation: stronger effect = higher value, plate-scaled: unstimulated 0, stimulated control 100; normalized cell count: measured here: cell count (toxicity)
How it was run: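 test system = TRM-6 insulin promoter–eGFP reporter cells | benchmarks = stimulated versus unstimulated wells as plate controls | read-out basis = percent cells above green-intensity threshold, converted to percent activation versus plate controls | detection = fixed-cell fluorescence microscopy, eGFP plus Hoechst | incubation = tamoxifen pre-incubation 15 h overnight, then compound exposure 48 h at 37 °C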

Row | Structure (SMILES) | activation | normalized cell count [%]
1 | Cc1ccc(S(=O)(=O)N(CC(=O)N2CCc3ccccc3C2)c2cccc(Cl)c2)cc1 | 5% (inactive) | 94.9
2 | CC1CCCN(CCOCCOc2ccccc2-c2ccccc2)C1 (stereo not drawn) | 7.14% (inactive) | 133
3 | CCN1/C(=C\c2ccc3ccccc3[n+]2CC)Sc2cc(C)ccc21 | 567% [fluoresces] (active) | 15.3
4 | CCOc1ccc(N2C(=O)Nc3ccccc3C2(O)C(=O)NCc2ccco2)cc1 (stereo not drawn) | 0% (inactive) | 74.7
5 | Cc1cc(C(=O)OCC(=O)Nc2nnc(C(C)C)s2)c2ccccc2n1 | 0% (inactive) | 93.8
6 | Cc1nnc(SCC(=O)N2CCOCC2)[nH]c1=O | 0% (inactive) | 145
7 | COc1ccc(C)cc1Nc1nc(-c2c(C)[nH]c3ccccc23)cs1 | -3.7% (inactive) | 68.8
8 | CCc1ccc(NC(=O)Nc2ccncc2)cc1 | 268% (active) | 67.1
9 | Cn1cccc1-c1nc2ccccc2n1C | 300% (active) | 75.7
10 | CC1(C)CC(=O)c2cnc3nc4ccccc4n3c2C1 | -76.2% (inactive) | 56.3
11 | COc1ccc(OCC(=O)N2CCN(C(=O)COc3ccccc3)CC2)cc1 | 411% (active) | 70.2
12 | CCCCc1nc(NCc2ccccc2)c(C#N)c2c1CCCC2 | -3.7% (inactive) | 115
13 | CSCCC(=O)N1CCCC(CNC(=O)c2ccccc2Cl)C1 (stereo not drawn) | 7.14% (inactive) | 83
14 | CN(c1ccc(OCC(=O)OCC(=O)Nc2cccc([N+](=O)[O-])c2)cc1)S(=O)(=O)c1ccc(F)cc1 | -8.57% (inactive) | 119
15 | COC(=O)c1ccc(NC(=O)CSc2nnc(CNc3ccc(OC)cc3)n2C)cc1 | 0% (inactive) | 125
16 | CCS(=O)(=O)Nc1cc(C(=O)OC)ccc1C(=O)OC | -6.67% (inactive) | 104
17 | COc1ccc(CC(=O)Nc2ccc(-c3nnc(-c4ccccc4)o3)cc2)cc1 | 6.45% (inactive) | 115
18 | CN1CCN(C(=O)/C(=C\c2ccc3c(c2)OCO3)NC(=O)c2cccs2)CC1 | -8.33% (inactive) | 121
19 | Cc1cccc(N(C(=O)Cc2cccs2)C(C(=O)NCc2ccco2)c2ccncc2)c1 (stereo not drawn) | 107% (inactive) | 58.7
20 | COc1ccc(S(=O)(=O)N2CCC(C(=O)N3CCc4ccccc4C3)CC2)cc1OC | 8.7% (inactive) | 157
21 | CCOC(=O)c1c(NC(=O)c2ccc(Br)o2)sc2c1CCCC2 | -3.7% (inactive) | 119
22 | CCC(C)NC(=O)c1nn(C)c(=O)c2ccccc12 (stereo not drawn) | -5.56% (inactive) | 169

Row | Structure (SMILES) | activation | normalized cell count [%]
23 | C=CCOc1c(Br)cc(/C=N\n2nnnc2N)cc1OC | 0% (inactive) | 53.2
24 | COC(=O)[C@H]1Cc2cnoc2C[C@]1(C)C(=O)O | 0% (inactive) | 176
25 | COC(=O)c1ccccc1NC(=S)NC(=O)c1ccccc1F | 0% (inactive) | 112
26 | Cc1cc(=O)oc(C)c1C(=O)N1CCCCC1 | 5.26% (inactive) | 82.9
27 | CC(CC(=O)O)C(=O)c1ccc(Cl)c([N+](=O)[O-])c1 (stereo not drawn) | 6.67% (inactive) | 136
28 | COc1ccc(-n2nc3c(c2NC(=O)c2ccc(N4C(=O)CCC4=O)cc2)CSC3)cc1 | -5.88% (inactive) | 73.5
29 | CCN(CC)CC1(O)CCN(C(=O)c2ccc(Cl)c(Cl)c2)CC1 | 275% (active) | 33.3
30 | O=C(NC1CCCC1)C(NS(=O)(=O)c1ccc(Br)s1)c1ccccc1 (stereo not drawn) | 107% (inactive) | 72.4
31 | O=C(CSc1nc2ccccc2o1)N1c2ccccc2Sc2ccc(Cl)cc21 | -4.44% (inactive) | 77.2
32 | O=S(=O)(c1cccs1)N1CCc2ccccc2C1 | -90.9% (inactive) | 90.9
33 | Cc1cccc(CSc2nnc(Cn3c(=O)sc4ccccc43)n2C)c1 | -50% (inactive) | 79.6
34 | COC(=O)c1ccc(C(=O)OC)c(NC(=S)N2CCN(c3ccc(F)cc3)CC2)c1 | 403% (active) | 89.4
35 | N#CCC(=O)NC(=O)NCC1CC1 | 9.09% (inactive) | 118
36 | CCCn1nnnc1NC(=O)COc1ccc(Cl)cc1C | 9.09% (inactive) | 95.5
37 | CC1CC(C)CN(C(=O)CSc2ccsc2[N+](=O)[O-])C1 (stereo not drawn) | 0% (inactive) | 74.7
38 | COc1ccc(-c2noc(-c3ccc(C)cc3)n2)cc1 | 1.41% (inactive) | 143
39 | Nc1ccc(-n2nncc2-c2ccco2)cc1 | 406% (active) | 53.5
40 | COC(=O)c1cc(OC)c(OC)cc1NC(=O)CSc1ccc(C)cc1 | 3.33% (inactive) | 108
41 | COC(=O)CSc1nc(C)c2ccc(OC)cc2n1 | 438% (active) | 69.4
42 | Cc1ccc(C2CC2C(=O)NN)cc1 (stereo not drawn) | 0% (inactive) | 90.7
43 | C=CCc1cccc2cc(C(=O)OCC)c(=O)oc12 | 7.14% (inactive) | 70.6
44 | O=C(Nc1ccc(S(=O)(=O)N2CCc3ccccc3C2)cc1)c1ccccc1 | 407% (active) | 116
